Here are results for 17 molecules from ChEMBL document CHEMBL3580662, “(R)-2-Phenylpyrrolidine Substituted Imidazopyridazines: A New Class of Potent and Selective Pan-TRK Inhibitors” (ACS Med Chem Lett, 2015).

A value given as a limit tells only on which side of the number the result lay.

The test system of series [1] is Rattus norvegicus. Put plainly: Toxicity in CRL RNU nude rat xenografted with human KM12 cells assessed as increase in body weight at 25 to 50 mg/kg, po bid administered for 14 days measured on day 14 post last dose. In kind it is organism-based. As to conditions: in vivo, 336 h.
Series [2] can be described thus: Volume of distribution at steady state in Wistar rat at 3 mg/kg, iv and 10 mg/kg, po. In kind it is ADME, organism-based. As to conditions: in vivo, read-out: Vdss. In short, it runs like this:
(§1)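 Male Wistar rats given 3 mg/kg IV and 10 mg/kg PO, formulated as a solution in 75% PEG300/25% D5W. Plasma PK parameters derived: CL, Vss, T1/2, AUC and Cmax after oral dosing, and F(%).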

Series [3] is described as follows: Half life in Wistar rat at 3 mg/kg, iv and 10 mg/kg, po. The conditions noted are these: in vivo. In kind it is ADME, organism-based. In short, it runs like this:
as §1

Series [4] relates to Rattus norvegicus. As to the kind of experiment: Plasma clearance in Wistar rat at 3 mg/kg, iv and 10 mg/kg, po relative to hepatic blood flow. The conditions noted are these: in vivo. In kind it is ADME, organism-based.
A short description of series [5]: Ratio of Cmax in brain to Cmax in plasma of Balb/C mouse at 20 mg/kg, po. In kind it is ADME, organism-based. The conditions noted are these: brain and plasma, read-out: BPR.
The nature of series [6]: Oral bioavailability in Wistar rat at 10 mg/kg. In kind it is ADME, organism-based. The conditions noted are these: in vivo. In short, it runs like this: as §1
The nature of series [7]: AUC in Wistar rat at 10 mg/kg, po. The format is ADME, organism-based. As to conditions: in vivo. In short, it runs like this:
as §1

The nature of series [8]: Plasma clearance in Wistar rat at 3 mg/kg, iv and 10 mg/kg, po. The format is ADME, organism-based. In short, it runs like this:
as §1

A short description of series [9]: Cmax in Wistar rat at 10 mg/kg, po. In kind it is ADME, organism-based. The conditions noted are these: in vivo. Also noted: dose 10 mg/kg, route oral. In short, it runs like this: as §1
Series [10] addresses Tyrosine-protein kinase JAK2 (Homo sapiens, UniProt O60674). Put plainly: Inhibition of Tel-fused JAK2 (unknown origin) expressed in mouse BA/F3 cells after 48 hrs by luciferase reporter gene assay in absence of recombinant mouse IL3. In kind it is cell-based. The conditions noted are these: baf3.
A short description of series [11]: Ratio of AUC in brain to AUC in plasma of Balb/C mouse at 20 mg/kg, po. The conditions noted are these: brain and plasma, read-out: Ratio AUC. The format is ADME, organism-based.
Series [12] relates to KM12. As to the kind of experiment: Antitumor activity against human KM12 cells xenografted in po dosed CRL RNU nude rat assessed as tumor growth inhibition administered as bid for 14 days. The format is functional, organism-based. In short, it runs like this:
(§2)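 Female CRL RNU nude rats transplanted with KM12 tumor tissue; dosing started 10 days postimplant, twice daily for 14 days at 6.25, 12.5, 25 or 50 mg/kg alongside vehicle. Efficacy read as tumor volume.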
A general note: A xenograft is tissue or cells of one species grown in another, often human tumour cells in immunodeficient mice.

Series [13] can be described thus: Cytotoxicity against wild type mouse BA/F3 cells assessed as inhibition of cell proliferation after 48 hrs by luciferase reporter gene assay in presence of recombinant mouse IL3. In kind it is functional, cell-based. As to conditions: BaF3, 48 h. In short, it runs like this:
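Parental wild-type Ba/F3 cells grown with IL-3; proliferation assay, IC50 in μM.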
In general terms: Reporter assays use an easily measured gene product as a stand-in for the process of interest.

In series [14] the test system is KM12. Put plainly: Antitumor activity against human KM12 cells xenografted in CRL RNU nude rat assessed as induction of tumor regression at 50 mg/kg, po bid administered for 14 days relative to vehicle-treated control. The format is functional. In short, it runs like this:
as §2

The nature of series [15]: AUC in Sprague-Dawley rat at 10 mg/kg, po. The format is ADME, organism-based. As to conditions: in vivo. In short, it runs like this:
(§3)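 Male Sprague–Dawley rats dosed intravenously at 3 mg/kg and orally at 10 mg/kg, each as a solution in 75% PEG300/25% D5W. Plasma sampled for clearance, Vss, T1/2, oral AUC, Cmax and oral bioavailability F(%).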

The nature of series [16]: Oral bioavailability in Sprague-Dawley rat at 10 mg/kg. The format is ADME, organism-based. As to conditions: in vivo. In short, it runs like this: as §3
A short description of series [17]: Cmax in Sprague-Dawley rat at 10 mg/kg, po. In kind it is ADME, organism-based. Also noted: dose 10 mg/kg, route oral. The conditions noted are these: in vivo. In short, it runs like this:
as §3

Series [18] can be described thus: Half life in Sprague-Dawley rat at 3 mg/kg, iv and 10 mg/kg, po. As to conditions: in vivo. In kind it is ADME, organism-based. In short, it runs like this: as §3
Series [19] in a line: Plasma clearance in Sprague-Dawley rat at 3 mg/kg, iv and 10 mg/kg, po. The format is ADME, organism-based. In short, it runs like this: as §3
Series [20] is described as follows: Volume of distribution at steady state in Sprague-Dawley rat at 3 mg/kg, iv and 10 mg/kg, po. In kind it is ADME, organism-based. As to conditions: in vivo, read-out: Vdss. In short, it runs like this:
as §3

Series [21] relates to Rattus norvegicus. Put plainly: Plasma clearance in Sprague-Dawley rat at 3 mg/kg, iv and 10 mg/kg, po relative to hepatic blood flow. The conditions noted are these: in vivo. In kind it is ADME, organism-based.
Series [22] addresses BDNF/NT-3 growth factors receptor (Homo sapiens, UniProt Q16620). As to the kind of experiment: Inhibition of TRKB (unknown origin) by scintillation proximity assay. In short, it runs like this: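 TRKB biochemical inhibition measured by scintillation proximity assay; IC50 reported.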

Tyrosine-protein kinase JAK2, sequence (O60674 whole entry, looked up, the tested form may be a part): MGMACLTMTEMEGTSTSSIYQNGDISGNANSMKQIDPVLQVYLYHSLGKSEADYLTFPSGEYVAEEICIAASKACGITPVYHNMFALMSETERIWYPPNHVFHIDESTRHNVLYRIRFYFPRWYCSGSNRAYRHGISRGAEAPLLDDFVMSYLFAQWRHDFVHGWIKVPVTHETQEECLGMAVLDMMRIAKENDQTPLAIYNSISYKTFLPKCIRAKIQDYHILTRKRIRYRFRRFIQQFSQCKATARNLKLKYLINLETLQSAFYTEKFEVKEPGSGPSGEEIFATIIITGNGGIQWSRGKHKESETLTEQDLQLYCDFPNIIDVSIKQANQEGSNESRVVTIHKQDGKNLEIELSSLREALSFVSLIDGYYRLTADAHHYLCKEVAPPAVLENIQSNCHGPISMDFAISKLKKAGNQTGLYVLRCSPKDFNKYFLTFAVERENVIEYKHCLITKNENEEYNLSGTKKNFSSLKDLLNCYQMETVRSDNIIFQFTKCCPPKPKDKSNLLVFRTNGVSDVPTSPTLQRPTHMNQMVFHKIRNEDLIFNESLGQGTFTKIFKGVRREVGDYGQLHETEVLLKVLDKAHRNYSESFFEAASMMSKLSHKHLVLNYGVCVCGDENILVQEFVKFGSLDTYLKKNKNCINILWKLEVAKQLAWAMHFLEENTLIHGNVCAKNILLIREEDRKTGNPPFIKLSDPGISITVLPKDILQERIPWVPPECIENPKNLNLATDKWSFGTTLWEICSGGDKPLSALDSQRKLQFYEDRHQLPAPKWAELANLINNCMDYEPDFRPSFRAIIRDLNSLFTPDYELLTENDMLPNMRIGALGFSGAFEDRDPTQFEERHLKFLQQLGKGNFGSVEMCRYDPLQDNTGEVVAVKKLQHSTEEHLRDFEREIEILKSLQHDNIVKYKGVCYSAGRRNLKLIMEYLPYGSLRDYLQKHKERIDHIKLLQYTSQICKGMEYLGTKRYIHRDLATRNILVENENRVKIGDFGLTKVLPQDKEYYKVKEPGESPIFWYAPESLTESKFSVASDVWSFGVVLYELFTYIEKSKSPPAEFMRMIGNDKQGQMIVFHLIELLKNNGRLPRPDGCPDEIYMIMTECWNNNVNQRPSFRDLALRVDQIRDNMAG
BDNF/NT-3 growth factors receptor, sequence (Q16620 whole entry): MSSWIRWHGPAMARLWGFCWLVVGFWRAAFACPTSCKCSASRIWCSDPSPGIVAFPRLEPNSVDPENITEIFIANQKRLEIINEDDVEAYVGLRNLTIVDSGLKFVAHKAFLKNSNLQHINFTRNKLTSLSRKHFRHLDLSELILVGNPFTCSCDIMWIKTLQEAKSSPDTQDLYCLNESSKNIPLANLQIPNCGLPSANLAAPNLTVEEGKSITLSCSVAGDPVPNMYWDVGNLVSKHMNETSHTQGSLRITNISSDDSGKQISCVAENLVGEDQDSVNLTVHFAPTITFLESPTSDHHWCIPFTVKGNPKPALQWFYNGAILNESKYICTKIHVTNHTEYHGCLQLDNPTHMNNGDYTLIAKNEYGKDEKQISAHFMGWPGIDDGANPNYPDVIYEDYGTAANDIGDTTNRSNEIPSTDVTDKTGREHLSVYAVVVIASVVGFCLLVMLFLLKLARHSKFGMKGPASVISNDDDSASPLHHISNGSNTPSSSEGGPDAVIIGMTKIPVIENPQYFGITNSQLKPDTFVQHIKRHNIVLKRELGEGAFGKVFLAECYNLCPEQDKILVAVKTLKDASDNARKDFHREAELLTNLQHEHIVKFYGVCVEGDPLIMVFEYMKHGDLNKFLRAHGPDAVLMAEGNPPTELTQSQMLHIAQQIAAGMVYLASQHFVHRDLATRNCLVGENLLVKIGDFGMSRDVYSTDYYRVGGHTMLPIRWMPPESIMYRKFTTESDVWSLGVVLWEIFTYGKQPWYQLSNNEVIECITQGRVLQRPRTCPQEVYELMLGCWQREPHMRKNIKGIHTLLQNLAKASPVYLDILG

Take `OC1CCN(c2cc(-c3cnc4ccc(N5CCC[C@@H]5c5cccc(F)c5)nn34)ccn2)CC1`: the Activity result in series [1] was “Toxic”; in series [14], 20%. For the same molecule, the Vd in [2] was 4.9 L/kg. The half-life – broadly, the time needed for the level to fall by half in the phase considered – in series [3] was 96 min. Further, the CL in series [4] was found to be 82%. For the same molecule, the Kp in [5] and in series [11] was 0.2 in each case. Also, in series [6], the bioavailability (commonly the share of a dose that reaches the circulation, judged against a reference dose that is usually intravenous) was determined as 27%. In addition, in series [7], the AUC (usually concentration integrated over time) turned out to be 1.88 µM·h. For the same molecule, the clearance in series [8] came to 45.2 mL/min/kg. Also, the concentration in [9] peaked (Cmax) at 215 nM. The IC50 – broadly, the point on the concentration scale where inhibition reaches its midpoint – was 5.6 µM in series [10] and 5.91 µM in [13]. Also, in series [12], the TGI result is “Dose-dependent effect”.

Turning to `OCc1ccc(-c2cnc3ccc(NCc4cccc(F)c4)nn23)cc1`, the IC50 in series [13] stood at 1.92 µM.

For the molecule `N#Cc1ccc(-c2cnc3ccc(N4CCC[C@H]4c4cccc(F)c4)nn23)cc1`, the IC50 in series [13] was determined as 9.23 µM.

In the case of `OC1CCN(c2cccc(-c3cnc4ccc(N5CCC[C@@H]5c5cccc(F)c5)nn34)n2)CC1`, the AUC in series [15] was found to be 0.659 µM·h. The same molecule displayed a bioavailability in series [16] of 10%. In addition, the Cmax (usually the highest concentration seen after dosing) in series [17] worked out at 110 nM. Moreover, in series [18], the half-life is 49.8 min. In series [19], this molecule came in with a clearance of 56.9 mL/min/kg. Further, the Vd in series [20] turned out to be 2.3 L/kg. The molecule also gave a CL in series [21] of 100%. In series [13], the IC50 is above 10 µM.

`N#Cc1ccc(-c2cnc3ccc(N4CCCC4c4cccc(F)c4)nn23)cc1` (racemic): in [13], the half-inhibitory concentration (IC50) is above 10 µM.

For the molecule `O=C(Nc1ccc(-c2cnc3ccc(NCc4cccc(F)c4)nn23)cc1)C1CCOCC1`, in series [13], the IC50 was 3 µM.

As to `N#Cc1cccc(-c2cnc3ccc(NCc4ccccc4)nn23)c1`, in series [13], the IC50 is above 10 µM.

`N#Cc1ccc(-c2cnc3ccc(N4CCC[C@@H]4c4cccc(F)c4)nn23)cc1`: the IC50 in series [13] is above 10 µM.

Regarding `N#Cc1ccc(-c2cnc3ccc(NCc4ccccc4)nn23)cc1`, the IC50 in [10] was determined as 4.7 µM; in [22] it was 0.083 µM; in series [13], 7.13 µM.

In [15], `O=C(O)CN1CCN(c2cc(-c3cnc4ccc(N5CCC[C@@H]5c5cccc(F)c5)nn34)ccn2)CC1` displayed an AUC of 1.9 µM·h. The molecule further showed a bioavailability in series [16] of 26%. This molecule displayed a Cmax in [17] of 250 nM. In addition, the half-life in [18] was 54 min. Also, the Kp in series [5] and in [11] was 0.8 throughout. Besides, the clearance in series [19] was 45.5 mL/min/kg. In series [20], the Vd came out at 2.4 L/kg. The IC50 in series [10] was 2.7 µM; in [13], 4.79 µM. The molecule also registered a CL in [21] of 82%.

In the case of `COc1ccccc1CNc1ccc2ncc(-c3ccc(C#N)cc3)n2n1`, the IC50 in [13] came out at 1.01 µM.

Regarding `CN(Cc1ccccc1)c1ccc2ncc(-c3ccc(C#N)cc3)n2n1`, the IC50 in [13] worked out at 5.89 µM.

As for `N#Cc1ccc(-c2cnc3ccc(N4CCCCC4c4cccc(F)c4)nn23)cc1` (racemic), the IC50 in series [13] was above 10 µM.

`N#Cc1ccc(-c2cnc3ccc(NCc4cccc(F)c4)nn23)cc1`: the IC50 in series [13] was 3.92 µM.

For `NS(=O)(=O)c1ccc(-c2cnc3ccc(NCc4cccc(F)c4)nn23)cc1`, the IC50 in [13] came to 2.53 µM.

Turning to `N#Cc1ccc(-c2cnc3ccc(N4CCOCC4c4cccc(F)c4)nn23)cc1` (racemic), in [13], the IC50 was above 10 µM.

For the molecule `Fc1cccc([C@H]2CCCN2c2ccc3ncc(-c4ccccn4)n3n2)c1`, the results for the IC50 in series [10] and in series [13] were 6.7 µM and above 10 µM, respectively.
